Experimental data: ChEMBL document CHEMBL1157373, “Dual targeting of DNA gyrase and topoisomerase IV: target interactions of heteroaryl isothiazolones in Staphylococcus aureus” (Antimicrob Agents Chemother, 2007)
Converted amounts (≈) assume the structure as drawn.

What was measured:
[1] = system: Staphylococcus aureus; assay: Antibacterial activity against Staphylococcus aureus ACH-0201 isolate with gyrA Ser84Leu, Glu88Val and grlA Ser80Phe, Ala116Val mutant after 24 hrs by broth microdilution method; assay type: functional
[2] = system: Staphylococcus aureus; assay: Antibacterial activity against Staphylococcus aureus BSA643 isolate with gyrA Ser84Leu and grlA Ser80Tyr, Glu84Gly mutant assessed as doubling time of bacterial growth at 1 ug/ml; assay type: functional
Summary of the method: (§1)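 Overnight cultures in MH or Mueller-Hinton II medium at 37°C with aeration were diluted to OD625 of about 0.05. Turbidity was read every 30 min over the first 7 h. Doubling time was estimated from log OD625 versus time growth curves.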

[3] = system: Staphylococcus aureus; assay: Antibacterial activity against Staphylococcus aureus ATCC 29213 after 24 hrs by broth microdilution method; assay type: functional; settings: ATCC 29213, 24 h
Summary of the method: (§2)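 Broth microdilution per CLSI guidelines. MIC taken as the lowest concentration preventing visible growth at 24 h. Each MIC determined at least twice.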

[4] = system: Staphylococcus aureus; assay: Antibacterial activity against Staphylococcus aureus BSA643 isolate with gyrA Ser84Leu and grlA Ser80Tyr, Glu84Gly mutant after 24 hrs by broth microdilution method; assay type: functional
[5] = system: Staphylococcus aureus; assay: Antibacterial activity against Staphylococcus aureus ATCC 700699 isolate with gyrA Ser84Leu, Glu409Lys and grlA Ser80Phe mutant assessed as doubling time of bacterial growth at 1 ug/ml; assay type: functional; summary of the method: as §1
[6] = system: Staphylococcus aureus; assay: Antibacterial activity against Staphylococcus aureus ACH-0201 isolate with gyrA Ser84Leu, Glu88Val and grlA Ser80Phe, Ala116Val mutant assessed as doubling time of bacterial growth at 1 ug/ml; assay type: functional; summary of the method: as §1
[7] = system: Staphylococcus aureus; assay: Antibacterial activity against Staphylococcus aureus ACH-0204 isolate with gyrA Ser84Leu mutant after 24 hrs by broth microdilution method; assay type: functional; summary of the method: as §2
[8] = system: Staphylococcus aureus; assay: Antibacterial activity against Staphylococcus aureus ACH-0126 isolate with gyrA Ser84Leu and grlA Ser80Phe mutant assessed as doubling time of bacterial growth at 1 ug/ml; assay type: functional; summary of the method: as §1
[9] = system: Staphylococcus aureus; assay: Antibacterial activity against Staphylococcus aureus ACH-0186 isolate with gyrA Ser84Leu and grlA Ser80Phe mutant assessed as doubling time of bacterial growth at 1 ug/ml; assay type: functional; summary of the method: as §1
[10] = system: Staphylococcus aureus; assay: Antibacterial activity against Staphylococcus aureus ATCC 33591 isolate after 24 hrs by broth microdilution method; assay type: functional; settings: ATCC 33591, 24 h; summary of the method: as §2
[11] = system: Staphylococcus aureus; assay: Antibacterial activity against Staphylococcus aureus ACH-0221 isolate with gyrA Ser84Leu mutant after 24 hrs by broth microdilution method; assay type: functional; summary of the method: as §2
[12] = system: Staphylococcus aureus; assay: Antibacterial activity against Staphylococcus aureus ACH-0231 isolate with gyrA Ser84Leu, Glu88Lys and grlA Ser80Tyr, Glu84Gly mutant after 24 hrs by broth microdilution method; assay type: functional
[13] = system: Staphylococcus aureus; assay: Antibacterial activity against Staphylococcus aureus ACH-0141 isolate with gyrA Ser84Leu, Glu88Val and grlA Ser80Phe, Ala116Val mutant after 24 hrs by broth microdilution method; assay type: functional
[14] = system: Staphylococcus aureus; assay: Antibacterial activity against Staphylococcus aureus ACH-0218 isolate with grlA Glu84Lys mutant after 24 hrs by broth microdilution method; assay type: functional; summary of the method: as §2
[15] = system: Staphylococcus aureus; assay: Antibacterial activity against Staphylococcus aureus BSA678 isolate with gyrA Ser84Leu, Ser85Pro and grlA Ser80Phe, Glu84Lys mutant assessed as doubling time of bacterial growth at 1 ug/ml
[16] = system: Staphylococcus aureus; assay: Antibacterial activity against Staphylococcus aureus ACH-0210 isolate with gyrA Ser84Leu and grlA Ser80Phe mutant after 24 hrs by broth microdilution method; assay type: functional
[17] = system: Staphylococcus aureus; assay: Antibacterial activity against Staphylococcus aureus ACH-0203 isolate with gyrA Ser84Leu and grlA Ser80Phe, Ala116Val mutant after 24 hrs by broth microdilution method; assay type: functional; summary of the method: as §2
[18] = Inhibition of Staphylococcus aureus […] topoisomerase 4 grlA S80F mutant decatenation activity assessed as unlinking of DNA microcircles from kinetoplast DNA
Summary of the method: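 Recombinant S. aureus GrlA (Ser80Phe) and GrlB were mixed 1:1 molar on ice for 10 min. kDNA (0.1 μg) with 2 U enzyme, 30 min at 37°C, in 1 mM ATP, 5 mM MgCl2, 250 mM K-glutamate, 50 mM Tris pH 7.5. Reactions stopped with EDTA, run on 1% agarose-TBE and ethidium-stained, minicircles quantitated. IC50 by nonlinear regression.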

[19] = system: Staphylococcus aureus; assay: Antibacterial activity against Staphylococcus aureus BSA678 isolate with gyrA Ser84Leu, Ser85Pro and grlA Ser80Phe, Glu84Lys mutant after 24 hrs by broth microdilution method
[20] = system: Staphylococcus aureus; assay: (§3) Antibacterial activity against Staphylococcus aureus ACH-0129 isolate with gyrA Ser84Leu, Glu88Val and grlA Ser80Phe, Ala116Val mutant after 24 hrs by broth microdilution method; assay type: functional
[21] = system: Staphylococcus aureus; assay: Antibacterial activity against Staphylococcus aureus ACH-0129 isolate with gyrA Ser84Leu, Glu88Val and grlA Ser80Phe, Ala116Val mutant assessed as doubling time of bacterial growth at 1 ug/ml; assay type: functional; summary of the method: as §1
[22] = system: Staphylococcus aureus; assay: Antibacterial activity against Staphylococcus aureus ACH-0130 isolate with gyrA Ser84Leu, Glu88Val and grlA Ser80Phe, Ala116Val mutant assessed as doubling time of bacterial growth at 1 ug/ml; assay type: functional; summary of the method: as §1
[23] = system: Staphylococcus aureus; assay: Antibacterial activity against Staphylococcus aureus ACH-0203 isolate with gyrA Ser84Leu and grlA Ser80Phe, Ala116Val mutant assessed as doubling time of bacterial growth at 1 ug/ml; assay type: functional; summary of the method: as §1
[24] = system: Staphylococcus aureus; assay: Antibacterial activity against Staphylococcus aureus ACH-0192 isolate with gyrA Ser84Leu and grlA Ser80Phe, Ala116Val mutant after 24 hrs by broth microdilution method; assay type: functional
[25] = system: Staphylococcus aureus; assay: Antibacterial activity against Staphylococcus aureus ACH-0141 isolate with gyrA Ser84Leu, Glu88Val and grlA Ser80Phe, Ala116Val mutant assessed as doubling time of bacterial growth at 1 ug/ml; assay type: functional; summary of the method: as §1
[26] = system: Staphylococcus aureus; assay: Antibacterial activity against Staphylococcus aureus ACH-0192 isolate with gyrA Ser84Leu and grlA Ser80Phe, Ala116Val mutant assessed as doubling time of bacterial growth at 1 ug/ml; assay type: functional; summary of the method: as §1
[27] = system: Staphylococcus aureus; assay: Antibacterial activity against Staphylococcus aureus ACH-0186 isolate with gyrA Ser84Leu and grlA Ser80Phe, Ala116Val mutant after 24 hrs by broth microdilution method; assay type: functional
[28] = system: Staphylococcus aureus; assay: Antibacterial activity against Staphylococcus aureus ACH-0231 isolate with gyrA Ser84Leu, Glu88Lys and grlA Ser80Tyr, Glu84Gly mutant assessed as doubling time of bacterial growth at 1 ug/ml; assay type: functional; summary of the method: as §1
[29] = system: Staphylococcus aureus; assay: Antibacterial activity against Staphylococcus aureus ACH-0126 isolate with gyrA Ser84Leu and grlA Ser80Phe mutant after 24 hrs by broth microdilution method; assay type: functional
[30] = system: Staphylococcus aureus; assay: Antibacterial activity against Staphylococcus aureus ATCC 29213 assessed as doubling time of bacterial growth at 1 ug/ml; assay type: functional; summary of the method: as §1
[31] = system: Staphylococcus aureus; assay: Antibacterial activity against Staphylococcus aureus ACH-0206 isolate with gyrA Ser84Leu mutant after 24 hrs by broth microdilution method; assay type: functional; summary of the method: as §2
[32] = system: Staphylococcus aureus; assay: Antibacterial activity against Staphylococcus aureus NY2746 isolate with gyrA Ser84Leu and grlA Ser80Phe mutant assessed as doubling time of bacterial growth at 1 ug/ml; assay type: functional; summary of the method: as §1
[33] = system: Staphylococcus aureus; assay: Antibacterial activity against Staphylococcus aureus ATCC 700699 isolate with gyrA Ser84Leu, Glu409Lys and grlA Ser80Phe mutant after 24 hrs by broth microdilution method; assay type: functional; settings: ATCC 700699, 24 h
[34] = system: Staphylococcus aureus; assay: Antibacterial activity against Staphylococcus aureus ACH-0216 isolate with grlA Ser80Phe mutant after 24 hrs by broth microdilution method; assay type: functional; summary of the method: as §2
[35] = system: Staphylococcus aureus; assay: as §3; assay type: functional; remark: listed apart in the source
[36] = system: Staphylococcus aureus; assay: Antibacterial activity against Staphylococcus aureus NY2746 isolate with gyrA Ser84Leu and grlA Ser80Phe mutant after 24 hrs by broth microdilution method; assay type: functional
[37] = target: DNA gyrase subunit A (Staphylococcus aureus, UniProt P20831, S84L); assay: Inhibition of Staphylococcus aureus DNA gyrase gyrA S84L mutant supercoiling activity assessed as effect on conversion of relaxed pBR322 DNA to supercoiled form
[38] = Inhibition of Staphylococcus aureus wild-type topoisomerase 4 decatenation activity assessed as unlinking of DNA microcircles from kinetoplast DNA
Summary of the method: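 S. aureus topo IV reconstituted from His-purified recombinant GrlA and GrlB (E. coli BL21(DE3)pLysS expression), mixed 1:1 molar on ice 10 min. 0.1 μg catenated kDNA with 2 U enzyme, 30 min at 37°C in 1 mM ATP, 5 mM DTT, 5 mM MgCl2, 50 μg/ml BSA, 50 mM Tris-HCl pH 7.5, 250 mM potassium glutamate. Products on 1% agarose gel, ethidium-stained, quantitated; IC50 by nonlinear regression.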

Row | Compound | MIC [1] | MIC [3] | MIC [4] | MIC [7] | MIC [10] | MIC [11] | MIC [12] | MIC [13] | MIC [14] | MIC [16] | MIC [17] | IC50 [18] | MIC [19] | MIC [20] | MIC [24] | MIC [27] | MIC [29] | MIC [31] | MIC [33] | MIC [34] | also measured
1 | COc1c(-c2ccnc(C)c2)c(F)cc2c(=O)c3c(=O)[nH]sc3n(C3CC3)c12 | 2 µg/mL (≈ 5.03 µM) | 0.004 µg/mL (≈ 0.0101 µM) | 0.125 µg/mL (≈ 0.315 µM) | 0.016 µg/mL (≈ 0.0403 µM) | 0.004 µg/mL (≈ 0.0101 µM) | 0.03 µg/mL (≈ 0.0755 µM) | 2 µg/mL (≈ 5.03 µM) | 2 µg/mL (≈ 5.03 µM) | 0.008 µg/mL (≈ 0.0201 µM) | 0.125 µg/mL (≈ 0.315 µM) | 1 µg/mL (≈ 2.52 µM) | 15.8 µM | 0.5 µg/mL (≈ 1.26 µM) | 0.5 µg/mL (≈ 1.26 µM) | 0.5 µg/mL (≈ 1.26 µM) | 0.5 µg/mL (≈ 1.26 µM) | 0.125 µg/mL (≈ 0.315 µM) | 0.015 µg/mL (≈ 0.0377 µM) | 0.25 µg/mL (≈ 0.629 µM) | 0.008 µg/mL (≈ 0.0201 µM) | Time [2]: 38 min; Time [5]: 39 min; Time [6]: 180 min; Time [8]: 34 min; Time [9]: 34 min; Time [15]: 42 min; Time [21]: 40 min; Time [22]: 52 min; Time [23]: 338 min; Time [25]: 340 min; Time [26]: 121 min; Time [28]: 35 min; Time [30]: 30 min; Time [32]: 33 min; MIC [35]: 0.5 µg/mL (≈ 1.26 µM); MIC [36]: 0.25 µg/mL (≈ 0.629 µM); IC50 [37]: 52.3 µM; IC50 [38]: 1 µM
2 | COc1c(-c2cc(C)nc(C)c2)c(F)cc2c(=O)c3c(=O)[nH]sc3n(C3CC3)c12 | 1 µg/mL (≈ 2.43 µM) | 0.004 µg/mL (≈ 0.00972 µM) | 0.125 µg/mL (≈ 0.304 µM) | 0.016 µg/mL (≈ 0.0389 µM) | 0.004 µg/mL (≈ 0.00972 µM) | 0.03 µg/mL (≈ 0.0729 µM) | 1 µg/mL (≈ 2.43 µM) | 2 µg/mL (≈ 4.86 µM) | 0.004 µg/mL (≈ 0.00972 µM) | 0.125 µg/mL (≈ 0.304 µM) | 1 µg/mL (≈ 2.43 µM) | 9.3 µM | 0.5 µg/mL (≈ 1.22 µM) | 0.5 µg/mL (≈ 1.22 µM) | 1 µg/mL (≈ 2.43 µM) | 0.25 µg/mL (≈ 0.608 µM) | 0.125 µg/mL (≈ 0.304 µM) | 0.015 µg/mL (≈ 0.0365 µM) | 0.125 µg/mL (≈ 0.304 µM) | 0.008 µg/mL (≈ 0.0194 µM) | MIC [35]: 0.5 µg/mL (≈ 1.22 µM); MIC [36]: 0.25 µg/mL (≈ 0.608 µM); IC50 [37]: 21.5 µM; IC50 [38]: 0.8 µM
